Reference: ChEMBL document CHEMBL1138474, “Modulation of the transient receptor potential vanilloid channel TRPV4 by 4alpha-phorbol esters: a structure-activity study” (J Med Chem, 2009)
Active and inactive are the calls of the source. The calls are words filed in the database; no cut-off is given here.

Experiments:
[1] = target: Transient receptor potential cation channel subfamily V member 4 (Mus musculus, UniProt Q9EPK8, W586A); assay: Activation of mouse TRPV4 W586A mutant expressed in HEK293 cells assessed as increase in intracellular calcium concentration; assay type: cell-based
Transient receptor potential cation channel subfamily V member 4 (Mus musculus, UniProt Q9EPK8, W586A), sequence (Q9EPK8 whole entry W586A, the tested form may be a part): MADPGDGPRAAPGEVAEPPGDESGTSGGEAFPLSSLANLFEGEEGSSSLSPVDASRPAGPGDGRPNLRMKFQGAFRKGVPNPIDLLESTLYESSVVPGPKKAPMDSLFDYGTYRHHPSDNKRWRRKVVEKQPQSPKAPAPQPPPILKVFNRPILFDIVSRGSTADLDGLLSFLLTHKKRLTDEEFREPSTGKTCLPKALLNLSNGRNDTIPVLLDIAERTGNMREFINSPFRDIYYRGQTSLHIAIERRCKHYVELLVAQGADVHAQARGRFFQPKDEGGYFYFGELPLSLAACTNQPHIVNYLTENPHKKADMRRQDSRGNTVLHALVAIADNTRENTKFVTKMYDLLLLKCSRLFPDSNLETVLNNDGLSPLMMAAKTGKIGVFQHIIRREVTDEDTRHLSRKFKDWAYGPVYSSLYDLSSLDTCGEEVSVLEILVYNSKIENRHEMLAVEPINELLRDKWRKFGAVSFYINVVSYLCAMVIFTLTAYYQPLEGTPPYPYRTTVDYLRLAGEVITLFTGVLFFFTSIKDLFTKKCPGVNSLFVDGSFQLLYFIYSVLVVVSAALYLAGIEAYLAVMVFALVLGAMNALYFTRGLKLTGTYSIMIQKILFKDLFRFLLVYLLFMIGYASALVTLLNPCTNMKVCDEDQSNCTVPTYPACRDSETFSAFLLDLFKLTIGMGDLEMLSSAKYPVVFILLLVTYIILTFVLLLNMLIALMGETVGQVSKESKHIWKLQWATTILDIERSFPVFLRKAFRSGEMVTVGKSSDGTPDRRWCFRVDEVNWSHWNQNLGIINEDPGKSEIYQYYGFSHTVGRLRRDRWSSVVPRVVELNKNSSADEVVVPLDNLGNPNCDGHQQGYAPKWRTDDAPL
How it was run: (§1)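 mTRPV4 (wild type or the Y556A, S557A or W586A TM3-4 mutant) in pCAGGS/Ires-GFP was transiently transfected into HEK293 cells and incubated overnight. GFP-positive cells on poly-L-lysine coverslips were loaded with 4 µM Fura-2 AM for 30 min at 37 °C and perfused with Krebs solution (1.5 mM CaCl2, pH 7.4). The 340/380 nm ratio (510 nm emission) gave ∆Fura-2 ratio. EC50 came from a Hill fit, >15 cells, three transfections.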

[2] = target: Transient receptor potential cation channel subfamily V member 4 (Mus musculus, UniProt Q9EPK8, Y556A); assay: Activation of mouse TRPV4 Y556A mutant expressed in HEK293 cells assessed as increase in intracellular calcium concentration; assay type: cell-based; how it was run: as §1
Transient receptor potential cation channel subfamily V member 4 (Mus musculus, UniProt Q9EPK8, Y556A), sequence (Q9EPK8 whole entry Y556A): as the sequence (Q9EPK8 whole entry W586A, the tested form may be a part) above, with Y556A, A586W counted along it

[3] = target: Transient receptor potential cation channel subfamily V member 4 (Mus musculus, UniProt Q9EPK8); assay: Activation of mouse wild type TRPV4 expressed in HEK293 cells assessed as increase in intracellular calcium concentration; assay type: cell-based; how it was run: as §1
Transient receptor potential cation channel subfamily V member 4 (Mus musculus, UniProt Q9EPK8), sequence (Q9EPK8 whole entry): as the sequence (Q9EPK8 whole entry W586A, the tested form may be a part) above, with A586W counted along it

[4] = target: Transient receptor potential cation channel subfamily V member 4 (Mus musculus, UniProt Q9EPK8, S557A); assay: Activation of mouse TRPV4 S557A mutant expressed in HEK293 cells assessed as increase in intracellular calcium concentration; assay type: cell-based; how it was run: as §1
Transient receptor potential cation channel subfamily V member 4 (Mus musculus, UniProt Q9EPK8, S557A), sequence (Q9EPK8 whole entry S557A): as the sequence (Q9EPK8 whole entry W586A, the tested form may be a part) above, with S557A, A586W counted along it

HEK293 = assay: Effect on intracellular calcium level in non transfected HEK293 cells assessed as increase in fura-2 ratio; assay type: functional, cell-based; conditions: Homo sapiens
How it was run: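 GFP-negative cells from the same coverslips as the mTRPV4-transfected HEK293 cells served as untransfected controls. Cells were loaded with 4 µM Fura-2 AM for 30 min at 37 °C and perfused with Krebs solution (pH 7.4). ∆Fura-2 ratio was taken as (Rt−Rt0)/Rt0 from 340/380 nm excitation, with background subtracted.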

With `CCCCCCCCCC(=O)O[C@@H]1[C@@H](C)[C@@]2(O)[C@@H](C=C(CO)C[C@@]3(O)C(=O)C(C)=C[C@@H]23)[C@@H]2C(C)(C)[C@]12OC(=O)CCCCCCCCC` the EC50 [1] was > 6 µM, the EC50 [2] was 6.3 µM and the EC50 [3] was 0.37 µM. The EC50 [4] was 0.32 µM and the Activity (HEK293) was “Active”.
With `CCCCCCCCCC(=O)O[C@@H]1[C@@H](C)[C@]2(O)[C@@H]3C=C(C)C(=O)[C@@H]3CC(CO)=C[C@H]2[C@@H]2C(C)(C)[C@]12OC(=O)CCCCCCCCC` the EC50 [3] was > 50 µM.
Work on `CCCC(=O)O[C@@H]1[C@@H](C)[C@@]2(O)[C@@H](C=C(CO)C[C@]3(O)C(=O)C(C)=C[C@@H]23)[C@@H]2C(C)(C)[C@]12OC(=O)CCC` yielded an EC50 [3] of 22.5 µM.
For `CCCCCCCCCC(=O)O[C@@]12[C@H](O)[C@@H](C)[C@@]3(O)[C@@H](C=C(CO)C[C@@]4(O)C(=O)C(C)=C[C@@H]34)[C@@H]1C2(C)C`, the EC50 [3] was 0.45 µM and the Activity (HEK293) was “Active”.
With `CCCCCCCC(=O)O[C@@H]1[C@@H](C)[C@@]2(O)[C@@H](C=C(CO)C[C@@]3(O)C(=O)C(C)=C[C@@H]23)[C@@H]2C(C)(C)[C@]12OC(=O)CCCCCCC` the EC50 [3] was > 50 µM.
